Sampled rows, rich in hits. Any-hit rate of the full collection: about 3.1%.
SENP8 block-1: inhibitors of human SENP8 protease; inhibition, % at 20 µM; 360,000 tested, 0.64% active; recombinant SENP8, Nedd8 substrate fluorescence; in the data active = inhibition mostly above about 40%, no sharp cut-off; inactive = mostly below about 27%
UBC13 polyUb: inhibitors of human UBC13 polyubiquitin chain formation. P61088. TR-FRET. inhibition, % at 20 µM. 330,000 tested, 0.47% active. AID 485273; in the data active = inhibition above about 45%, passing the limit was not always enough
Apaf-1 inh: inhibitors of human Apaf-1 apoptosome. inhibition, % at 20 µM. reconstituted apoptosome caspase-3 activity, DEVD-Rh110 fluorescence. 330,000 tested, 0.71% active. AID 489030. O14727; active = inhibition of at least 40% at 20 µM;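 note: plate controls were DMSO wells for no effect and DEVD-CHO caspase inhibitor wells for full effect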
Target sequence (O14727 whole entry, looked up): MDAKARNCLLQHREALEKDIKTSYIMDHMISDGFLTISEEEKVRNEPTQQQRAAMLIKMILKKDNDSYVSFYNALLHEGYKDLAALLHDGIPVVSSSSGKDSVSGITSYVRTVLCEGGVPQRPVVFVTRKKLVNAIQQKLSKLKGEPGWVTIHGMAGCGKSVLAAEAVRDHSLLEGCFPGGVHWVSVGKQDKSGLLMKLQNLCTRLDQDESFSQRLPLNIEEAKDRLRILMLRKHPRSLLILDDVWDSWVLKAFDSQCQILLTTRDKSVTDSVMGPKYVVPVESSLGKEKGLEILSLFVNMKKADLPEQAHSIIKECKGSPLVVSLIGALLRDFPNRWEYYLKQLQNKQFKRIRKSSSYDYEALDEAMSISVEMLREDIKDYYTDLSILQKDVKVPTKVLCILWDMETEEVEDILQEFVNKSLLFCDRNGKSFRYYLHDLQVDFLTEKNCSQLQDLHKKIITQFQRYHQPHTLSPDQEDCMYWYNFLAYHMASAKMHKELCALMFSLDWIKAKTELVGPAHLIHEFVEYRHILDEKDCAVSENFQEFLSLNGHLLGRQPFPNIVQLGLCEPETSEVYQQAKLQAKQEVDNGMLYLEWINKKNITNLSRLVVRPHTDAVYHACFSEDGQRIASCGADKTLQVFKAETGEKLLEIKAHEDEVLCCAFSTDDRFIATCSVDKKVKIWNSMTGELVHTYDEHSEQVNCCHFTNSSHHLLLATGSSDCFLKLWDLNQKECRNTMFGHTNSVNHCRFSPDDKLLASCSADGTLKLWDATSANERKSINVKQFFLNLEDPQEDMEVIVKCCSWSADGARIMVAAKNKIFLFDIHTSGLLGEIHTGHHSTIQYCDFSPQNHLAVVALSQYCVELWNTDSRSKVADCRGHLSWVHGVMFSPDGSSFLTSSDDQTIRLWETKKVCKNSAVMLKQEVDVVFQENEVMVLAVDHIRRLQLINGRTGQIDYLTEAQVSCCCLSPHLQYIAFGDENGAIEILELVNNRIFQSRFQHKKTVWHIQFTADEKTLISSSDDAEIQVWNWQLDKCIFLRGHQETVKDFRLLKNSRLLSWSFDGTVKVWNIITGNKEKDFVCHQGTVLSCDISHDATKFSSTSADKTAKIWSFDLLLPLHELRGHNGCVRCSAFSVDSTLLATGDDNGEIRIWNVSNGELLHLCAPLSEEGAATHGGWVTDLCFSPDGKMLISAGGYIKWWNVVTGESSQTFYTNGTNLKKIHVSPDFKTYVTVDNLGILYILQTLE
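Material: reconstituted apoptosome with Apaf-1, cytochrome c, caspase-9, procaspase-3, dATP; medium: pH 7.5 Hepes buffer with CHAPS, BSA, DTT; also added: cytochrome c and DEVD-Rh110 substrate; timing: 30 min plus 50 min, RT; signal: Rh110 fluorescence intensity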
SENP6 inh: inhibitors of human SENP6 protease. inhibition, % at 10 µM. 330,000 tested, 1.8% active. Q9GZR1. Recombinant SENP6 catalytic domain, aminoluciferin luminescence;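 active = inhibition above about 50% at the single tested dose, limit read from the data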;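 note: plate controls were DMSO wells with enzyme for no effect and DMSO wells lacking enzyme for full effect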
SENP7 block: blocks the human protease SENP7 | inhibition, % at 5 µM | 330,000 tested, 1.5% active | recombinant SENP7, Z-RLRGG-aminoluciferin luminescence, 40 min | AID 434973;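 active = inhibition above about 50% at the single test dose, limit read from the data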;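 note: plate controls were DMSO with enzyme for no effect and no enzyme buffer wells for full effect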
SENP8 block-2: inhibitors of human SENP8 protease | Q96LD8 | purified SENP8, Z-RLRGG-aminoluciferin cleavage, luminescence | inhibition, % at 10 µM | 330,000 tested, 1.2% active; in the data active = inhibition above about 50%
SENP8 inh conf: SENP8 (human) inhibition, single concentration confirmation | AID 624319 | shares compounds with SENP8 block-1 | 1,400 tested, 15% active | inhibition, % at 25 µM | purified SENP8, Nedd8-AMC/pro-Nedd8 cleavage fluorescence, 30 min; in the data active = inhibition mostly above about 39%, no sharp cut-off; inactive = mostly below about 34%
The depositor's hits bear a star; i = inactive; . = no result shown.

SMILES	SENP8 block-1	UBC13 polyUb	Apaf-1 inh	SENP6 inh	SENP7 block	SENP8 block-2	SENP8 inh conf
CC1CCN(c2cc(N3CCOCC3)c([N+](=O)[O-])cc2F)CC1	41.3*	-23.3	9.8	-24.2	0.9	-0.2	23.0
O=C(NCc1ccccc1)C(C1CC1)n1c(-c2cccs2)nc2ccccc21 (stereo not drawn)	-326.6	.	.	.	.	.	.
C/C(=N\NC(=O)c1ccccn1)c1ccc(Cl)cc1	55.3*	6.6	-8.6	42.4	25.6	40.6	6.4
O=C(O)c1cnc2ccccc2n1	9.2	-10.6	3.4	3.1	-7.3	-0.4	.
CCCCCCn1c(SCC(=O)NC2CCS(=O)(=O)C2)nc2ccccc2c1=O (stereo not drawn)	26.6	.	.	.	.	.	.
O=C1C2CCCCC2C(=O)N1c1ccc(NC2CCN(Cc3ccccc3)CC2)c([N+](=O)[O-])c1 (stereo not drawn)	44.3*	-30.8	2.1	-10.0	11.1	-6.0	24.7
CC1=NN(c2ccc(C)cc2)C(=O)/C1=C/c1ccc(-c2cc([N+](=O)[O-])ccc2O)o1	28.3	-66.1	15.0	18.4	-8.8	1.3	.
CCCCCCCCN1C(=O)[C@H](CC(=O)N2CCSCC2)C[C@@]2(C(=O)OC)CCCCC=C12	19.2	.	.	.	.	.	.
Cc1[nH][nH]c(=O)c1C(c1c(C)[nH][nH]c1=O)c1cn(Cc2ccc(Cl)c(Cl)c2)c2ccccc12	72.8*	.	.	.	.	.	68.3*
CSc1nnc(C)c(/C=C/NOCc2ccc(Cl)cc2)n1	43.8*	-4.0	2.8	25.4	6.6	2.7	39.6
Cc1nnc(Sc2cc(NCCCO)c([N+](=O)[O-])c3nonc23)s1	75.4*	.	.	.	.	.	6.1
CCS(=O)(=O)N1CCC(C(=O)N2CCc3ccccc3C2)CC1	44.1*	4.1	2.0	-3.7	9.0	1.1	76.7*
CCOC(=O)[C@]12CCC=C1N(CCC1=CCCCC1)C(=O)[C@H](CC(=O)N1CCCCC1)C2	26.1	.	.	.	.	.	.
O=[N+]([O-])c1cc(-n2cccc2)ccc1N1CCOCC1	41.8*	-13.8	1.3	11.3	9.4	5.9	7.5
COc1ccc(OC)c(CN2C(=O)CN(S(C)(=O)=O)CC2(C)C(=O)NC(C)C)c1 (stereo not drawn)	15.0	.	.	.	.	.	.
O=C(CCS(=O)(=O)Cc1ccccc1F)N1CCc2ccccc2C1	66.9*	-0.2	17.4	4.7	-0.2	4.1	75.3*
CCOC(=O)C1CCCC12Nc1cccc3cccc(c13)N2 (stereo not drawn)	-7.3	.	.	.	.	.	.
Cc1cc(Nc2ccccc2)c2c([N+](=O)[O-])cc(C)c(C)c2n1	45.2*	-2.3	13.0	7.1	5.8	4.2	2.1
O=C(NC1CCCCC1)Oc1ccccc1	40.3*	-6.6	3.0	-7.2	-8.8	-11.1	9.8
CCCC(=O)c1cc(F)c(N2CCN(S(=O)(=O)c3ccccc3)CC2)cc1C	11.6	0.9	10.1	-9.8	7.0	-4.9	.
CC1=NCCN1CCNC(=O)Nc1ccc(F)cc1	40.7*	2.3	-21.5	-4.3	-5.0	8.9	-0.7
C=C(C(=O)O)C1CCC2(C)CCCC(C)(O)C2C1 (stereo not drawn)	47.9*	-1.1	-6.1	-7.7	-6.3	-3.1	-0.2
NC(=O)CC(NC(=O)c1ccccc1)C(=O)O (stereo not drawn)	42.4*	-3.9	-7.0	-13.8	-18.8	-6.0	18.5
CCC(C)[C@H](NS(=O)(=O)c1ccc(C)cc1)C(=O)N1CCC(C(=O)N2CCC(C(=O)OC)CC2)CC1 (stereo partly drawn)	45.8*	-3.1	16.9	13.0	5.6	-2.7	3.4
CC[n+]1ccc2cc(OC)c(OC)cc2c1Cc1ccc(OC)c(OC)c1	38.0	-6.9	7.2	-5.9	-4.8	-12.0	.
SMILES	SENP8 block-1	UBC13 polyUb	Apaf-1 inh	SENP6 inh	SENP7 block	SENP8 block-2	SENP8 inh conf
CN(C)c1ccc(NC(=O)c2ccc(Cn3cc([N+](=O)[O-])cn3)cc2)cc1	43.6*	-14.3	-2.3	-9.6	2.1	7.2	38.8
O=C(CCNC(=O)N1CC(=O)Nc2ccccc21)NCc1ccc(Cl)cc1	10.2	.	.	.	.	.	.
COc1cc(/C=N/NC(=O)c2cc(C)oc2C)ccc1O	-35.5	-10.1	-15.9	-4.8	-0.8	-11.1	.
CC(O)(c1ccc(F)c(F)c1)c1nc(-c2ccccc2)cs1 (stereo not drawn)	12.5	.	.	.	.	.	.
O=C1Nc2ccccc2-n2nnnc2C1N1CCc2ccccc2C1 (stereo not drawn)	15.1	.	.	.	.	.	.
CC1(C)C(=O)C=CC(=O)C(C)(C)C(=O)C=CC(=O)C(C)(C)C2=CC=C(O2)C(C)(C)C(=O)C=CC1=O	47.5*	.	.	.	.	.	11.5
N#C/C(=C(/O)C(Cl)c1ccccc1)c1nc2ccccc2s1 (stereo not drawn)	-87.5	-2.6	1.7	9.3	5.9	-3.7	.
CS(=O)(=O)N(CC(=O)NCC1CCCO1)c1ccc(F)c(Cl)c1 (stereo not drawn)	51.2*	-0.8	8.8	-9.3	-12.3	-6.3	7.2
COC(=O)CSc1nnc(CNS(=O)(=O)c2ccc(C)cc2)n1C	42.1*	1.0	1.5	7.1	-2.9	-1.2	-0.5
O=[N+]([O-])c1ccc(Nc2ccccc2)c2nonc12	49.2*	i	12.4	-3.5	1.3	-9.2	16.8
Cc1cc(C)nc(N(C#N)Cc2ccccc2Cl)n1	16.9	3.0	3.1	-7.1	13.9	-3.9	.
CCNc1ccc(C(=O)OCC(=O)NC(C)c2ccccc2)cc1[N+](=O)[O-] (stereo not drawn)	40.4*	-33.9	2.4	-6.3	-2.2	-7.3	4.3
COc1ccc(C(C(=O)NCc2ccccc2)n2c(=O)c(-c3ccco3)nc3ccccc32)cc1 (stereo not drawn)	-425.7	.	.	.	.	.	.
COc1ccc(N2Nc3n[nH]c(N)c3N2)cc1	50.8*	-1.5	29.4	19.3	15.6	-6.2	10.4
COc1ccc(OCC(=O)Nc2cccc(-c3nc4ccccc4o3)c2)cc1	-12.1	10.2	7.5	-5.8	0.2	4.9	.
COC(=O)c1cnc(Nc2cccc(C(F)(F)F)c2)c([N+](=O)[O-])c1	32.8*	-7.2	-1.5	1.3	2.5	-0.4	16.4
CC(=O)OCCCNc1cc(Sc2ccc(C)cc2)c2nonc2c1[N+](=O)[O-]	12.4	-13.9	18.8	-1.7	-4.3	-4.3	.
O=C(c1ccc(Cl)cc1)N1CCN(c2ccc(N3CCOCC3)nn2)CC1	-498.4	.	.	.	.	.	.
O=[N+]([O-])c1cc(Cl)ccc1NCCNc1ncc(C(F)(F)F)cc1Cl	43.3*	-32.3	3.6	-16.7	2.8	-0.2	12.8
CCOC(=O)C[C@@H]1OC[C@H](Cc2ccccc2)N1S(=O)(=O)c1ccc(C)cc1	14.7	.	.	.	.	.	.
COc1ccccc1N/N=C/c1c(CO)cnc(C)c1O	-225.3	-9.4	-5.8	-6.0	-0.7	1.0	.
O=C(CCC1CCCC1)N1CCN(C(=O)c2cccnc2)CC1	40.9*	2.8	-4.1	-4.4	-5.2	-11.7	10.5
O=C(Nc1nnc([C@@H]2C[C@H](O)[C@@H](CO)O2)s1)NC1CCCCC1	8.3	.	.	.	.	.	.

Compound activity (PubChem BioAssay)
